# Compounds with a hit are over-represented: about 4.2% of the library has one in this group of screens.
# hERG rescue: hERG rescue from dofetilide block, primary screen, cell-based, CHO-hERG, FluxOR thallium flux, dofetilide IC70; dofetilide IC70 present; activation (rescue from dofetilide block), less the hit threshold, % at 10 µM; hit rate 0.51% among 310,000; AID 1511, 2009;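 active = activation above the mean of controls blocked by dofetilide plus 5 SD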;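 also: thallium influx through hERG after potassium depolarization seen as dye fluorescence rise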
# KCNQ1 inh: inhibitors of human KCNQ1 channel, primary screen, cell-based, thallium flux, high-throughput; AID 2642, 2010; B-score at 10 µM; CHO-K1 KCNQ1, FluxOR thallium flux fluorescence; stronger effect = higher value; hit rate 1.3% among 310,000; Potassium voltage-gated channel subfamily KQT member 1 (Homo sapiens), P51787;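 active = compounds whose thallium flux B-score, printed positive for inhibition, exceeds three library SD while starting fluorescence stays within three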;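 also: channel opened by potassium depolarization with thallium stimulus after 20 min compound exposure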
# Cl transport mod: KCC2 cotransporter modulators, thallium flux, primary screen, cell-based, HEK293 KCC2, FluoZin-2 fluorescence, MLSMR; Solute carrier family 12 member 5 (Homo sapiens), Q9H2X9; KCC2 cells, thallium flux FluoZin-2 fluorescence; B-score of Tl+ flux slope (higher = more flux/activation; lower = inhibition) at 10 µM; hit rate 2.2% among 190,000; AID 1456, 2008;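 active = thallium flux slope and its plate-corrected score both differing from the plate sample mean at a set confidence after two filtering rounds, in either direction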;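 also: slope of fluorescence scaled to starting intensity during 10 to 20 s after thallium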
# Target sequence (Q9H2X9 whole entry, looked up): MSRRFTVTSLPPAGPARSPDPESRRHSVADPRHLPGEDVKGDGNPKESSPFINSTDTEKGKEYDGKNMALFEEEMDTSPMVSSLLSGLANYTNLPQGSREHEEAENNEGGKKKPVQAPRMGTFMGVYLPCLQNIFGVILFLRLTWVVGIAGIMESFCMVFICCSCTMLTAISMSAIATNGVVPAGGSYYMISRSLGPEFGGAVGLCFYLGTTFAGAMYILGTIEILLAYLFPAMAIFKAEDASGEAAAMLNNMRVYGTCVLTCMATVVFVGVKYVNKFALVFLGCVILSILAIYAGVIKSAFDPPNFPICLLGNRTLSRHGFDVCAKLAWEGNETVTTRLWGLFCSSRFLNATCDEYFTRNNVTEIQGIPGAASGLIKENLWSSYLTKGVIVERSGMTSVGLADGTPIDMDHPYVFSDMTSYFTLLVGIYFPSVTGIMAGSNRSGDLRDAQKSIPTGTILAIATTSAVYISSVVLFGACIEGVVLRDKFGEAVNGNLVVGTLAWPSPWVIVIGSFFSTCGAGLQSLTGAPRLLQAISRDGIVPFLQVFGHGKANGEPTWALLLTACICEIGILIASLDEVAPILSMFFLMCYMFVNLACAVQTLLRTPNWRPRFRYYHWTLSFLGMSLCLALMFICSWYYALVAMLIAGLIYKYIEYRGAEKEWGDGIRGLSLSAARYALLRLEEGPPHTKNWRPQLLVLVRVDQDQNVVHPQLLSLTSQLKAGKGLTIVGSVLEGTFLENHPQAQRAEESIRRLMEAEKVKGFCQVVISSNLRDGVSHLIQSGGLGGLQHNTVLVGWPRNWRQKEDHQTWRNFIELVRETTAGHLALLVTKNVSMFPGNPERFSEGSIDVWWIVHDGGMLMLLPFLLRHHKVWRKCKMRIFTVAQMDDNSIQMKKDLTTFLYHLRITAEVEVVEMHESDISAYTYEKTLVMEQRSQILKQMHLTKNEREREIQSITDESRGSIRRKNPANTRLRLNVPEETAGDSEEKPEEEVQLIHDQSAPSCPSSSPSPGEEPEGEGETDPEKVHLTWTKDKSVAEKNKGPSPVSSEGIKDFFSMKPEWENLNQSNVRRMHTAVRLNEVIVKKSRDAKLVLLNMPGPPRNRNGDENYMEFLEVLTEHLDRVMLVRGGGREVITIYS
# AI-2 QS modul: Vibrio harveyi AI-2 quorum sensing modulators, primary screen, JMH597 strain, luminescence/OD600 ratio; Vibrio harveyi JMH597 AI-2 luminescence/OD600 ratio, 9 h; stronger effect = lower value; strain lacks LuxN and CqsS sensors; 0 = neutral-control median; activity change, % at 7.5 µM; hit rate 0.4% among 300,000; AID 2094, 2009; in the data active = activity change below about -75%, passing the limit was not always enough;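 also: luminescence divided by OD600 gain over 9 h not by final OD600 alone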
# KCNQ1 act: potentiators or activators of KCNQ1 channel, primary screen, cell-based, thallium flux, high-throughput; Potassium voltage-gated channel subfamily KQT member 1 (Homo sapiens), P51787; CHO-K1 KCNQ1, thallium flux FluxOR fluorescence; stronger effect = higher value; B-score at 10 µM; hit rate 0.35% among 310,000;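 active = fluorescence ratio B-score, a plate-corrected score, at least three library SD, with initial intensity B-score within 5 SD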
#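 assay system = KCNQ1-transfected CHO-K1 cells | medium = assay buffer with matched DMSO | probe or stimulus = depolarizing K+/Tl+ stimulus, K2SO4 and Tl2SO4 each 12.5 mM in 5x stock | dosing = single dose | incubation = dye 90 min, compound 20 min, room temperature | detection = kinetic FluxOR fluorescence, 10 s baseline plus 110 s post-stimulus | evaluation = ratio B score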
# Mot1-301 SUMO: yeast Mot1-301 growth rescue at high temperature, primary screen, SUMOylation pathway inhibitor project, S. cerevisiae, ATP luminescence, 38.5C; S. cerevisiae Mot1-301 growth rescue; percent above DMSO median, 100 means doubled; hit rate 1% among 320,000; growth rescue, % at 18.8 µM;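 active = every valid replicate shows activation above 250% relative to neutral control wells; inactive = the rest, any valid replicate at or below 250%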;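 also: OY570 slx delta 5 strain wells were the positive control but not used for scaling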
# Yeast Mot1 SUMO: growth restoration of Mot1-301 yeast on galactose, dose response, SUMO pathway inhibitor project, whole organism, S. cerevisiae, ATP luminescence, cherry-picked samples | shares compounds with Mot1-301 SUMO | growth activity, percent, % at 42 µM | 2,300 tested, under 10 active | S. cerevisiae Mot1-301 galactose growth, 24 h; -100 = growth of slx-deleted rescue strain;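 active = Signal drops as the depositor expects, and the fitted half-maximal dose is no more than ten times the top valid tested dose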;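 also: more negative values mean stronger growth rescue toward the control strain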
# * hit, by the source's call; i = inactive; . = not tested or not shown; + = active, no number.
SMILES,hERG rescue,KCNQ1 inh,Cl transport mod,AI-2 QS modul,KCNQ1 act,Mot1-301 SUMO,Yeast Mot1 SUMO
Cc1ccc2c(c1)C(=O)N1[C@H]3c4ccccc4OC[C@@H]3[C@H](c3ccccc3)[C@]1(C)C(=O)N2,.,.,.,.,.,+,0
Cc1ccc(C2CC2C(=O)NNC(=S)Nc2cccc(C)c2)cc1 (stereo not given),0,i,1,11,i,1,.
O=C(OCc1nc2ccsc2c(=O)[nH]1)c1ccco1,-16,i,.,-2,i,651*,0
CC(C)CN(C(=O)COC(=O)c1ccc2c(c1)OCO2)c1c(N)n(Cc2ccccc2)c(=O)[nH]c1=O,-5,i,.,.,i,710*,1
COCCn1c(SCC(=O)Nc2nc3ccccc3s2)nnc1-c1ccoc1C,-16,i,-1.8,11,i,601*,1
COc1ccc2cc(C(=O)Nc3ccc(O)cc3)sc(=O)c2c1OC,-5,i,-1.7,15,i,-6,.
O=C(CSc1nnc(-c2ccccc2Cl)o1)Oc1ccc(Br)cc1,-2,i,1,3,i,501*,0
O=C(CNC(=O)c1ccco1)OCC(=O)c1cccc2ccccc12,-4,i,.,31,i,434*,0
COc1ccc(NC(=O)C(C)N2C(=O)C3CC=C(Cl)CC3C2=O)cc1 (stereo not given),-3,i,.,-1,i,25,.
CC(NCCN(C)C)C(=O)C12CC3CC(CC(C3)C1)C2 (stereo not given),-12,i,0.42,29,i,-39,.
Cc1ccccc1NS(=O)(=O)c1ccc(OCC(=O)N2CCCC2)cc1,-4,i,0.43,4,i,13,.
CC(C)C(=O)NCCSc1c[nH]c2ccccc12,-9,i,-0.7,31,i,598*,0
NN1C(=O)NC(c2ccccc2)(c2ccccc2)C1=O,-3,i,0.84,26,i,543*,0
CS(=O)(=O)N1CCC(Oc2ccccc2C(=O)N2CCN(CC3CC3)CC2)CC1,-9,i,0.5,17,i,-14,.
c1ccc2nc3c(nc2c1)OCC1CCCCN31 (stereo not given),-6,i,.,17,i,360*,0
Cc1cc(C(=O)N2CCC(C)CC2)on1,-15,i,0.29,32,i,32,.
O=C1OC(Cc2ccccn2)C(O)=C1C1=NCCCCN1 (stereo not given),-2,i,0.51,46,i,-26,.
COC(=O)c1ccccc1NC(=O)c1cnn2c(C)cc(C)nc12,-9,i,-1,0,i,892*,1
CCn1c(Cc2ccccc2)nnc1SCC(=O)Nc1nc2ccccc2s1,-10,i,1.4,7,i,-7,.
O=C(NCc1cccnc1)C1CC(c2ccccc2Cl)=NO1 (stereo not given),1,i,.,9,i,5,.
O=C(Nc1cccc(N=Cc2cc(Br)cc(Br)c2O)c1)c1ccco1,-3,i,-3,3,i,766*,-1
CCCCN(C(=O)c1c(CC)noc1C)c1c(N)n(CCC)c(=O)[nH]c1=O,-10,i,.,21,i,287,.
O=C(Nc1cccnc1Cl)c1cc2ccccc2o1,-3,i,.,30,i,567*,0
CN(C(=O)c1ccncc1)c1nnc(-c2cnccn2)s1,-8,i,-0.032,1,i,365*,0
Cc1ccc(C(=O)OCN2C(=O)c3ccccc3C2=O)o1,-7,i,.,33,i,-11,.
SMILES,hERG rescue,KCNQ1 inh,Cl transport mod,AI-2 QS modul,KCNQ1 act,Mot1-301 SUMO,Yeast Mot1 SUMO
CCOC(=O)N1CCN(c2nnnn2-c2ccccc2)CC1,-7,i,0.16,-1,i,366*,0
C=CCc1cc(/C=C2/NC(=O)N(CC(=O)OC)C2=O)cc(OC)c1O,-6,i,-0.13,-1,i,-30,.
CCOc1ccc(C(=O)Nc2ccc(C(F)(F)F)n(C)c2=O)cc1,-14,i,1.4,-9,i,+,0
CCOC(=O)[C@H]1[C@H]2COc3cc(OC)ccc3[C@@H]2N2C(=O)c3cc(OC)c(OC)cc3NC(=O)[C@@]12C,.,.,.,.,.,1,.
Cc1cc(S(=O)(=O)Nc2ccc(C(=O)NCc3cccnc3)cc2)ccc1F,-11,i,.,34,i,-3,.
COc1ccccc1Cn1c(=S)[nH]c2ccc(F)cc2c1=O,-4,i,.,14,i,34,.
CS(=O)(=O)NCc1ccc(C(=O)NC2CCCCC2)cc1,-2,i,.,27,i,617*,0
COC(=O)c1ccc(N2CCOCC2)c(NC(=O)Nc2cccc(OC)c2)c1,-8,i,-0.047,22,i,241,.
CCCn1c(=O)c(C(=O)NNC(=O)Cc2ccccc2)c(O)c2ccccc21,-3,i,.,4,i,-2,.
CC(C)NC(=O)c1ccccc1-c1ccccc1,-6,i,.,24,i,468*,1
COc1ccc(C2NC(=S)NC(O)(C(F)(F)F)C2C(=O)c2cccs2)cc1 (stereo not given),-7,i,1.1,28,i,10,.
Cc1cc(C)cc(C(=O)N2CCC3(CC2)NCCc2[nH]cnc23)c1,-6,i,.,28,i,396*,0
COc1ccc(N)c2c1C(=O)c1ccccc1C2=O,-12,i,-1.6,11,i,-18,.
CCN(CCn1cccn1)C(=O)C1CCC(=O)N(CCc2cccc(F)c2)C1 (stereo not given),-4,i,.,21,i,689*,0
CCOC(=O)[C@@H]1[C@H]2COc3cc(OC)ccc3[C@@H]2N2C(=O)N(c3ccccc3)C(=O)[C@]12C,.,.,.,.,.,-2,.
